We go through 37 variants from the RNAGym collection of RNA variant scans (doi:10.1126/science.aae0568).

To fix the notation:
B1: tRNA (parent)
chain: GUUCCGUUGGCGUAAUGGUAACGCGUCUCCCUCCUAAGGAGAAGACUGCGGGUUCGAGUCCCGUACGGAACG

Fewer inactive variants are shown than the library holds.

The data set covers variants of B1. Nature of the data set: yeast fitness relative to wild type (ratio to wild type); higher = fitter; tRNA-Arg(CCU), competitive growth, 37 C, YPD. The method, boiled down: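 Changes in genotype frequencies gave Darwinian fitness relative to wild type. Frequencies were read by 100-nucleotide paired-end sequencing of gene amplicons before and after pooled Saccharomyces cerevisiae strains, carrying tRNA-Arg(CCU) gene variants at the native locus, were competed in YPD at 37°C for 24 hours in six replicates. A genotype was kept only with ≥ 100 starting reads, and estimates < 0.5 were set to 0.5.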
Consider GUUCCGUUGGCGUAAUGGAAACGCGUCUGCCUCCUAAGGAGAAGACUGCGGGUCCGAGUCCCGUACGGAACG [U19A C29G U54C], for which the yeast fitness is not above 0.5.
On to GUUCCGUUGGCGUAAUGGAAACGCGUCUCCCUCCUAAGGAGAAGUUUGCGGGUUCGAGUCCCGUACGGAACG [U19A A45U C46U], for which the yeast fitness was 1.07.
For GUUCCGUUGGCGUAAUGGAAACGCGUCUCCCUCCUAAGGAGAAGACUGCGGGUUCGAGUCCCGAACGGAACG [U19A U64A], the yeast fitness was 0.807.
Take GUUCCGUUGGCGUAAUGGAAACGCGUGUCCCUCCUAAGGAGAAGACUGCGGGUUCGAGUCCCCUACGGAACG [U19A C27G G63C]: the yeast fitness worked out at 0.754.
In the case of GUUCCGUUGGCGUAAUGGAAACGCGUCUUCCUCCUAAGGAGAAGACUGCGGGUUAGCGCCCCGUACGGAACG [U19A C29U C55A A57C U59C] it was not above 0.5.
Take GUUCCGUUGGCGUAAUGUUAACGCGACUCCCUCCUAAGGAGAAGACUGCGGGUUCGAGUCCCGUAAGGAUCG [G18U U26A C66A A70U]: the yeast fitness is 0.536.
GUUCCGUUGGCGUAAUGGAAACGCGUCUCCCUCCUAAGGAGAAGACUACGGGUUCGAGUCCCGUACGCAACG [U19A G48A G68C]: the yeast fitness is 0.626.
Under GUUCCGUUGGCGUAAUGGAAACGCGUCUCUCUCCUAACGAGAAGACUGCGGGUUCGAGUCCCGUACGGAACG [U19A C30U G38C] stands 0.694.
Consider GUUCCGUUGGCGUAAUGGAAACGCGUCUCCCUCCUAAGGAGAAGGCUGCGGGUUCGAGUCCCGUACGCAACG [U19A A45G G68C], for which the yeast fitness was not above 0.5.
In the case of GUUCCGUUGGCGUAAUGGAAACGCGUCUCCGUCCUAAGGAGAACACUGCGGGUUCGAGUCCCGUACGGAACG [U19A C31G G44C] it was not above 0.5; in that of GUUCCGUUGGCGUAAUGGAAACGCGUCUCCCUCGUAAGGAGAAGACUGCGGGUUCGUGUCCCGUACGGAACG [U19A C34G A57U], not above 0.5; in that of GUUCCGUUGGCGUAAUGCUAACGCGACUCCCUCCUAAGGAGAAGGCUGCGGGUUCGAGUCCCGUAGGGAACG [G18C U26A A45G C66G], not above 0.5.
Under GUUCCGUUGGCGUAAUGGAAACGCGUCUCACUCCUAAGGAGAGGACUGUGUGUUAGAGUCCCGUACGGAACG [U19A C30A A43G C49U G51U C55A] stands 0.528; under GUUCCGUUGGCGUAAUGGCAGCGCGGCUCCCUCCUAAGGAGAAGACUCCGGGUUCGAGUCCCGUACGGAACG [U19C A21G U26G G48C], 0.624; under GUUCCGUUGGCGUAAUGGAAACGCGUCUCCCUCCUAAGGAGAAGAUUGGGGGUUCGAGUCCCGUACGGAACG [U19A C46U C49G], 1.07.
Under GUUCCGUUGGCGUAAUGGAAGCGCGUCUCCCUCCUAAGGAGAAGACUGCGGGUUCGAGUCCCGUACGGAACG [U19A A21G] stands 0.987.
Take GUUCCGUUGGCGUAAUGGAAACGCGUCUCCCUCCUAAGGAGAAGACUGCGGGUUCGGGUCCCGUACGGAACG [U19A A57G]: the yeast fitness came out at 0.931.
Regarding GUUCCGUUGGCGUAAUGGAAACGCGUCCCCCUCCUAAGGAGAAGACUGCGGGUUCGAGUCCCGUACGGCACG [U19A U28C A69C], the yeast fitness stood at 0.674.
With GUUCCGUUGGCGUAAUGGCAACGCGUCUCCCUCCUAUGGAGAAGACUGCGGGUUCGAGUCCAGCACGGAACG [U19C A37U C62A U64C], the yeast fitness came to 0.725.
In the case of GUUCCGUUGGCGUAAUGGCAACGCGUCUCCCUCCUAGGGAGAAGACUGCGGGUUCGACUCUCGCACGGAACG [U19C A37G G58C C61U U64C] it was not above 0.5; in that of GUUCCGUUGGCGUAAUGGAAACGCGUCUCCCUCCUAAGGAGAAGAUUACGGGCUCGAGUCCCGUACGGAACG [U19A C46U G48A U53C], 0.784.
In the case of GUUCCGUUGGCGUAAUGUUAACGCGACUCCCUCCUAAGGAGAAGACUGCGGGUUCGAGCCCCGUAAGGAUCG [G18U U26A U59C C66A A70U] it was not above 0.5; in that of GUUCCGUUGGCGUAAUGUUAUCGCGUCUCCCUCCUAAGGAGAAGACUGCGGAUUCGAGUCCCGUACGGAACG [G18U A21U G52A], not above 0.5; in that of GUUCCGUUGGCGUAAUGGAACCGCCUCUCCCUCCUAAGGAGAAGACUGCGGGUUCGAGUCCCGUACGCAACG [U19A A21C G25C G68C], 0.752.
In the case of GUUCCGUUGGCGUAAUGGAAAUGCGUCUCCCUCCUAAGGUGAAGACUGCGCGUUCGAGUCCCGUACGGAACG [U19A C22U A40U G51C] it was not above 0.5; in that of GUUCCGUUGGCGUAAUGGAUACGCGUCUCCCUCCUAAGGAGAAGACUGCGGGCUCGAGUCCCGUACGGAACG [U19A A20U U53C], not above 0.5.
As to GUUCCGUUGGCGUAAUGUUAACGCGUCUCCCUCUUAAGGAGAAGACUGCGGGUUCGAGUCCCGUACGGAACG [G18U C34U], the yeast fitness is not above 0.5.
On to GUUCCGUUGGCGUAAUGGAAACGCGUCUCCCUCCUAAGGAGAUGCCUGCGGGUUCGAGUCCCGUACCGAACG [U19A A43U A45C G67C], for which the yeast fitness was not above 0.5.
In the case of GUUCCGUUGGCGUAAUGGCAACGCGUCUCCCUCCUGAGGAGAAGACUGCGGGUUCGAGUCCCGUACGGAACG [U19C A36G] it was 1.01; in that of GUUCCGUUGGCGUAAUGCUAACGCGUCUCCCUCCAAAGGAGAAGCCUGCGGGUUCGAGUCCUGUACGGAACG [G18C U35A A45C C62U], 0.542.
In the case of GUUCCGUUGGCGUAAUGGAAACGCGUCUCCCUCCUAAGGAGAAGACUACGGGUUCGAGUCCCGUUCGGAACG [U19A G48A A65U] it was 0.71; in that of GUUCCGUUGGCGUAAUGGAAACGCGUCUCCCUCCUAAGGAGAAGACUGCGGGUUCAAGUCCCGUACGGAACG [U19A G56A], 1; in that of GUUCCGUUGGCGUAAUGGAAACGCGUCUCCCUCCUAAGGAGAAGACUGCGGGUUCGAGUCUCGUACGGAACG [U19A C61U], 0.983.
In the case of GUUCCGUUGGCGUAAUGGAAACGCGUCUCCCUCCUAAGGAGAAGACUGCGGGUUCGAGUCACGUACGGAACG [U19A C61A] it was 0.673; in that of GUUCCGUUGGCGUAAUGGAAACGCGUCUCCCUCGUAAGGAGACGACUGCGGGUUCGAGUCCCGUACGGAACG [U19A C34G A43C], 0.534; in that of GUUCCGUUGGCGUAAUGGACGCGCGUCUCGCUCCUAAGGAGAGGACUGCGGGUUGGAGUCCCGUACGGAACG [U19A A20C A21G C30G A43G C55G], not above 0.5.
As for GUUCCGUUGGCGUAAUGGAAACGCGUCUCCCCCCUAAGGAGAAGACUGAGGGUUCGAGUCCCGUACGGAACG [U19A U32C C49A], the yeast fitness was not above 0.5.
